Measured values gathered from unrelated publications.
Lines come from different studies, so protocols differ.
CDK1: Cyclin-dependent kinase 1 (CDK1, Homo sapiens, UniProt P06493)
CDK9: Cyclin-dependent kinase 9 (CDK9, Homo sapiens, UniProt P50750)
DPP4: Dipeptidyl peptidase 4 (DPP4, Homo sapiens, UniProt P27487)

| SMILES | target | assay | setting | measurement | result |
| --- | --- | --- | --- | --- | --- |
| Cc1cc2cc(Oc3ccnc(Nc4cccc(CS(=O)(=O)NCCN(C)C)c4)n3)ccc2[nH]1 | CDK1 | enzyme activity, inhibitor, ADP detection | 10 µM | inhibition | 51.5% |
| CN(C)c1ncnc2c1ncn2[C@@H]1O[C@H](CCl)[C@@H](NC(=O)[C@H](CSC(c2ccccc2)c2ccccc2)NC(=O)OC(C)(C)C)[C@H]1O | Aminopeptidase N (ANPEP, Homo sapiens, UniProt P15144) | enzyme activity, inhibitor, fluorescence | 10 µM | inhibition | 4.6% |
| O=C1NC(=NCc2cccs2)S/C1=C\c1ccc2ncccc2c1 | CDK1 | enzyme activity, inhibitor, ADP detection | 10 µM | inhibition | 100% |
| COc1ccc(S(=O)(=O)N(CC(=O)NO)CC(C)C)cc1 | Stromelysin-2 (Homo sapiens, UniProt P09238) | enzyme activity, inhibitor | 0.5 µM | inhibition | 47.4% |
| C=CC(=O)N1CCC(COCC(=O)N2CCN(c3nc(-c4cnc(N)nc4C(F)F)nc(N4CCOC[C@@H]4C)n3)CC2)CC1 | CDK9 | binding, competition with immobilised ligand | 1 µM | remaining binding | 100% |
| CNc1ncc2c(/C=C/C(=O)N3CCC(OC)CC3)nn(Cc3cccc(C(F)(F)F)c3)c2n1 | Cyclin-dependent kinase 1, with cyclin A2 (CDK1, Homo sapiens, UniProt P06493) | enzyme activity, inhibitor, radiometric | 1 µM | remaining activity | 86% |
| Cn1c(=O)cc(N2CCC(N)CC2)n(Cc2nc3ccccc3c(=O)n2-c2cccc(C(F)(F)F)c2)c1=O | DPP4 | enzyme activity, inhibitor | 20 µM | inhibition | 25.6% |
| Cc1cc([C@@H](C)Nc2ccccc2C(=O)O)c2nc(N3CCC(F)(F)CC3)c(C#N)c(=O)n2c1 | Mitogen-activated protein kinase 3 (MAPK3, Homo sapiens, UniProt P27361) | binding, competition with immobilised ligand | 1 µM | remaining binding | 100% |
| COc1cc(-c2cncc3c2CN(C)Cc2cc(N4CCNCC4)ccc2-3)cc(OC)c1OC | Cyclin-dependent kinase 9, with cyclin T1 (CDK9, Homo sapiens, UniProt P50750) | enzyme activity, inhibitor | 1 µM | remaining activity | 100% |
| Cn1c(=O)cc(N2CCC(N)CC2)n(Cc2nc3ccccc3c(=O)n2-c2ccc(F)cc2)c1=O | DPP4 | enzyme activity, inhibitor | 20 µM | inhibition | 19.9% |
| CC(=O)c1c(C)c2cnc(Nc3ccc(N4CCNCC4)cn3)nc2n(C2CCCC2)c1=O | CDK9 | enzyme activity, inhibitor, ADP detection | 1 µM | activity vs control | 106% |
| CCO[C@@H](Cc1ccc(OCCc2ccc(OS(C)(=O)=O)cc2)cc1)C(=O)O | CDK1 | enzyme activity, inhibitor, ADP detection | 100 µM | inhibition | 96.9% |
| Cn1c(=O)cc(N2CCC(N)CC2)n(Cc2nc3ccc(Br)cc3c(=O)n2-c2cccc(F)c2)c1=O | DPP4 | enzyme activity, inhibitor | 20 µM | inhibition | 46.8% |
